This is an account of results in ChEMBL document CHEMBL3232847, “Discovery of 6-phenylpyrimido[4,5-b][1,4]oxazines as potent and selective acyl CoA:diacylglycerol acyltransferase 1 (DGAT1) inhibitors with in vivo efficacy in rodents” (J Med Chem, 2014).

Data set [1] has as its target T1, Diacylglycerol O-acyltransferase 1 (Homo sapiens, UniProt O75907).
T1 sequence (O75907 whole entry): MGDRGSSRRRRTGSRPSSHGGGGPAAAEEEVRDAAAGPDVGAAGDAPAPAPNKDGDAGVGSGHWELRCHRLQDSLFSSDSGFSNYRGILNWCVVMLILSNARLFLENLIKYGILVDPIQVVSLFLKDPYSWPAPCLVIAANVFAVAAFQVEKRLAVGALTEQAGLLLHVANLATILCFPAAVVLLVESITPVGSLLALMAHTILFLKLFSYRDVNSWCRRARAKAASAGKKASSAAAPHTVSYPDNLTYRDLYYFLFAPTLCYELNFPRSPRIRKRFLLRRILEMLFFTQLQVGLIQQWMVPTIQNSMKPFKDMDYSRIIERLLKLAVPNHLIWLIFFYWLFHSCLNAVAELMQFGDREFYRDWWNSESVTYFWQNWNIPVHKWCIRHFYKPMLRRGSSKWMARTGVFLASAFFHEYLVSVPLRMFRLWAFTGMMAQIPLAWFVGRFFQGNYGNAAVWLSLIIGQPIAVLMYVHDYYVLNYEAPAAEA
Kind of data set: Inhibition of human liver flag-tagged DGAT1 expressed in baculovirus infected insect cells after 2 hrs by SPA.

Data set [2] can be described thus: Clearance in Sprague-Dawley rat at 1 mg/kg, iv. The format is ADME, organism-based. On the set-up: dose 1 mg/kg, route intravenous. The conditions noted are these: in vivo.
The subject of data set [3] is Rattus norvegicus. The data set is described as follows: Toxicity in Sprague-Dawley rat assessed as elevation of plasma ALT level at 50 mg/kg, iv administered as single dose. The settings on record: in vivo. Set-up: dose 50 mg/kg, route intravenous. Type of data set: organism-based.
Data set [4] has as its system Rattus norvegicus. The data set is described as follows: Toxicity in Sprague-Dawley rat assessed as elevation of plasma AST level at 50 mg/kg, iv administered as single dose. Type of data set: organism-based. On the set-up: dose 50 mg/kg, route intravenous. The settings on record: in vivo.
The target in a further data set is T2, Cytochrome P450 1A2 (Homo sapiens, UniProt P05177).
T2 sequence (P05177 whole entry): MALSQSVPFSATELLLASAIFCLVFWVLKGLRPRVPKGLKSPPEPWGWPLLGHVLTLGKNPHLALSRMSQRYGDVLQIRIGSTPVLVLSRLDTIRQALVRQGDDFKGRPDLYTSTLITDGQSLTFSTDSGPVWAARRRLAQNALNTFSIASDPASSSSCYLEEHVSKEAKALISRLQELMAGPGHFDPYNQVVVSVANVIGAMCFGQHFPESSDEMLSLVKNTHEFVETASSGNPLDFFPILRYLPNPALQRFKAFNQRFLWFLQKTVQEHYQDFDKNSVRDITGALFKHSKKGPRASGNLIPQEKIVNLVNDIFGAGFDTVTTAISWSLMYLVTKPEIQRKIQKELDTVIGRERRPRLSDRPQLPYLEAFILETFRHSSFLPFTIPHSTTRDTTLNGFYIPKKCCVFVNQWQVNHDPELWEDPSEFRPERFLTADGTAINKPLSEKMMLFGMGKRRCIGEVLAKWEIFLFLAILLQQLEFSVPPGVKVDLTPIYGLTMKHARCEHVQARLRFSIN
Kind of data set: Inhibition of CYP1A2 (unknown origin) at 10 uM. Type of data set: ADME.

For another data set, the target named is Cytochrome P450 2D6 (Homo sapiens, UniProt P10635). Kind of data set: Inhibition of CYP2D6 (unknown origin) at 10 uM. The format is ADME.
Chain of Cytochrome P450 2D6 (P10635 whole entry): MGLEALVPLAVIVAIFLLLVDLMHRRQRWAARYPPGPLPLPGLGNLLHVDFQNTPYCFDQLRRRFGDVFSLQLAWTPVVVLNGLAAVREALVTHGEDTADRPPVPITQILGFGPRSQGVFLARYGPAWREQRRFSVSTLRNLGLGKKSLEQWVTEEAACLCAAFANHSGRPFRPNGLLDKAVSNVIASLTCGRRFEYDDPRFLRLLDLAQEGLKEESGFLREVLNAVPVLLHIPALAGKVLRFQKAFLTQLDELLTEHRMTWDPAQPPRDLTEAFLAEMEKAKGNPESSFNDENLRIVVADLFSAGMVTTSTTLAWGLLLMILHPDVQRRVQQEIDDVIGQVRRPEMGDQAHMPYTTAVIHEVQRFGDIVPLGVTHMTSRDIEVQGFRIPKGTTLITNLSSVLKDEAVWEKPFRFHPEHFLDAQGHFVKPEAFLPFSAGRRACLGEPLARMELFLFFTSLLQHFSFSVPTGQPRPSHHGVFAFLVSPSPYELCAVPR
The target in another data set is Cytochrome P450 2C9 (Homo sapiens, UniProt P11712). Kind of data set: Inhibition of CYP2C9 (unknown origin) at 10 uM. The format is ADME.
Chain of Cytochrome P450 2C9 (P11712 whole entry): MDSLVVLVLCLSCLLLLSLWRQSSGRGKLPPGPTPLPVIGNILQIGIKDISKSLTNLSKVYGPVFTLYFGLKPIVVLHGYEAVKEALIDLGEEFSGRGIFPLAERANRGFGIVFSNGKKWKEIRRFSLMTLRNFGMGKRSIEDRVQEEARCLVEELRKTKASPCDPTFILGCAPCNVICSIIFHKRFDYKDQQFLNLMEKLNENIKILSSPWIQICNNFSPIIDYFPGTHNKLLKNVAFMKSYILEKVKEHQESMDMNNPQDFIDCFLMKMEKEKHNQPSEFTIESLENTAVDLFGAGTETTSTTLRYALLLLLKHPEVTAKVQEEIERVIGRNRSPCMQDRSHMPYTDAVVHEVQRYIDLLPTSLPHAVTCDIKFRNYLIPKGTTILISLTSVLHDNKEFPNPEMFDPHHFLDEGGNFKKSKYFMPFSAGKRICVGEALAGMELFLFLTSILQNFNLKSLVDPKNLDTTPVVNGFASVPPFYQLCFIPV
The target of a further data set is Cytochrome P450 3A4 (Homo sapiens, UniProt P08684). Kind of data set: Inhibition of CYP3A4 (unknown origin) at 10 uM. The format is ADME.
Chain of Cytochrome P450 3A4 (P08684 whole entry): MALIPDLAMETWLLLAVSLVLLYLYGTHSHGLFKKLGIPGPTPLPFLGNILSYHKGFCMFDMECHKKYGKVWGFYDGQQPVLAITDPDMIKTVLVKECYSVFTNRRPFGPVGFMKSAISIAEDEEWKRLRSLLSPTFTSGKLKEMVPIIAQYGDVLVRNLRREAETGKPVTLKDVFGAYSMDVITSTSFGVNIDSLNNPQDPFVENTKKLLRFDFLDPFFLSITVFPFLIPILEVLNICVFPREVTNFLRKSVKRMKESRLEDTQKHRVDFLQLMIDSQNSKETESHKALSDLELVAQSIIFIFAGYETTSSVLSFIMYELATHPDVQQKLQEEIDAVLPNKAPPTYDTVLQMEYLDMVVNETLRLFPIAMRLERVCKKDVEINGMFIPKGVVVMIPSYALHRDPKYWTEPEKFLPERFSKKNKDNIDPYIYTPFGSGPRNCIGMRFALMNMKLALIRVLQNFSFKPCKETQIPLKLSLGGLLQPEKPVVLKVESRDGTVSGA
Data set [5] deals with Rattus norvegicus. The data set is described as follows: Toxicity in Sprague-Dawley rat assessed as sebaceous gland atrophy at 100 to 500 mg/kg, po by 28-day multiple-dose toxicity study. The format is organism-based. Set-up: dose 100-500 mg/kg, route oral. The conditions noted are these: in vivo. In a few lines: (§1)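 Sprague−Dawley rats were dosed po at 100 and 500 mg kg−1 day−1 for 28 days. Clinical pathology was assessed for treatment-related changes, including sebaceous gland atrophy.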

Data set [6] relates to Rattus norvegicus. The data set is described as follows: Toxicity in Sprague-Dawley rat assessed as clinical pathology parameters at 100 to 500 mg/kg, po by 28-day multiple-dose toxicity study. Type of data set: organism-based. On the set-up: dose 100-500 mg/kg, route oral. The conditions noted are these: in vivo. In a few lines:
as §1

Another data set deals with Salmonella typhimurium. The data set is described as follows: Genotoxicity in Salmonella typhimurium. The format is toxicity, organism-based. The settings on record: salmonella enterica subsp. enterica serovar typhimurium.
For data set [7], the system named is Cynomolgus monkey. The data set is described as follows: Toxicity in cynomolgus monkey assessed as QTc interval prolongation at 1 mg/kg/day, po by 28-day multiple-dose toxicity study relative to control. Type of data set: organism-based, Macaca fascicularis. Set-up: route oral. The conditions noted are these: in vivo. A digest of the protocol:
(§2)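 Cynomolgus monkeys were dosed po at 1, 10 and 100 mg kg−1 day−1 for 28 days. Plasma ALT and AST were measured and QTc intervals were recorded, with eight monkeys in the 100 mg/kg group.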

Data set [8] relates to Cynomolgus monkey. Kind of data set: Toxicity in cynomolgus monkey assessed as QTc interval prolongation at 10 mg/kg/day, po by 28-day multiple-dose toxicity study relative to control. The format is organism-based, Macaca fascicularis. Set-up: route oral. The settings on record: in vivo. A digest of the protocol:
as §2

Data set [9] has as its system CHL (Chinese hamster lung cells). Kind of data set: Toxicity in CHL cells assessed as chromosomal aberration.

On to `Nc1cccc2c1N=C(c1ccc(Br)cc1)CO2`, for which the IC50 (as a rule, the concentration that inhibits the measured activity by half) in data set [1] is greater than 10 µM.
With `CC1(C)Oc2nc(C(F)(F)F)nc(N)c2N=C1c1ccc([C@H]2CC[C@H](CC(=O)O)CC2)cc1`, in [2], the clearance (as a rule, the volume of plasma or blood freed of the substance per unit of time) is 1.33 mL/min/kg.
As for `Nc1nc(N)c2c(n1)OCC(c1ccc(Br)cc1)=N2`, the IC50 in data set [1] was greater than 10 µM.
Still for that read-out and setting: the value for `CN(C)c1nc(N)c2c(n1)OCC(c1ccc(Br)cc1)=N2` was greater than 10 µM.
With `CC1(C)Oc2ncnc(N)c2C=C1c1ccc([C@H]2CC[C@H](CC(=O)O)CC2)cc1`, in data set [2], the clearance is 23.3 mL/min/kg.
In data set [1], `CN(C)c1ncnc2c1N=C(c1ccc(Br)cc1)CO2` displayed a 50% inhibitory concentration (IC50) greater than 10 µM.
With `CC1(C)Oc2nc(O)nc(N)c2N=C1c1ccc([C@H]2CC[C@H](CC(=O)O)CC2)cc1`, the Activity result in the data set with Rattus norvegicus [3] and in the data set with Rattus norvegicus [4] was “Toxic” each time.
Turning to `Cc1nc(N)c2c(n1)OC(C)(C)C(c1ccc([C@H]3CC[C@H](CC(=O)O)CC3)cc1)=N2`, the “inhibition (INH)” value against Cytochrome P450 1A2, against Cytochrome P450 2D6, against Cytochrome P450 2C9 and against Cytochrome P450 3A4 was “Not Active” each time. For the same compound, the Activity result in the data set on Rattus norvegicus [5] is “Toxic”; with Rattus norvegicus [6] it was “Non-toxic”; with Salmonella typhimurium, “Non-toxic”; in the data set on Cynomolgus monkey [7] it was “Non-toxic”; in the data set on Cynomolgus monkey [8], “Non-toxic”; in data set [9], “Toxic”. This compound also had a clearance in data set [2] of 3.5 mL/min/kg.
On to `Nc1nc(O)nc2c1N=C(c1ccc(Br)cc1)CO2`, for which the half-inhibitory concentration (IC50) in data set [1] was greater than 10 µM.
Still for that read-out and setting: the value for `CNc1ncnc2c1N=C(c1ccc(Br)cc1)CO2` was greater than 10 µM.
`CC1(C)Oc2ncnc(N)c2C=C1c1ccc2c(c1)CC[C@]21CC[C@@H](CC(=O)O)CC1` showed a clearance in data set [2] of 21.7 mL/min/kg.
